Reference: ChEMBL document CHEMBL4334446, “Evaluating the effects of fluorine on biological properties and metabolic stability of some antitubulin 3-substituted 7-phenyl-pyrroloquinolinones” (Eur J Med Chem, 2019)

Legend:
Jurkat = experiment: Growth inhibition of human Jurkat cells incubated for 72 hrs by MTT assay; assay type: functional
In short: (§1)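 Leukemia lines were grown in RPMI-1640; the CEM^Vbl-100 medium also contained 100 ng/mL vinblastine. Cells were seeded at 8 × 10³ per well and left 18 h at 37 °C, 5% CO2. Medium was then replaced with fresh medium holding graded compound concentrations (DMSO stocks), in triplicate, for 72 h. Viability was read by MTT, and GI50 = concentration inhibiting proliferation 50%.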

MDA-MB-468 = experiment: Growth inhibition of human MDA-MB-468 cells incubated for 72 hrs by MTT assay; assay type: functional; settings: MDA-MB-468, 72 h
MCF7 = experiment: Growth inhibition of human MCF7 cells incubated for 72 hrs by MTT assay; assay type: functional; settings: MCF7, 72 h
A2058 = experiment: Growth inhibition of human A2058 cells incubated for 72 hrs by MTT assay; assay type: functional; settings: A2058, 72 h
RS4-11 = experiment: Growth inhibition of human RS4:11 cells incubated for 72 hrs by MTT assay; assay type: functional; settings: RS4-11, 72 h; in short: as §1
MDA-MB-231 = experiment: Growth inhibition of human MDA-MB-231 cells incubated for 72 hrs by MTT assay; assay type: functional; settings: MDA-MB-231, 72 h
HeLa = experiment: Growth inhibition of human HeLa cells incubated for 72 hrs by MTT assay; assay type: functional
HT-29 = experiment: Growth inhibition of human HT-29 cells incubated for 72 hrs by MTT assay; assay type: functional; settings: HT-29, 72 h
[1] = Growth inhibition of human DND41 cells incubated for 72 hrs by MTT assay; assay type: functional; settings: DND41, 72 h; in short: as §1
A-375 = experiment: Growth inhibition of human A375 cells incubated for 72 hrs by MTT assay; assay type: functional; settings: A-375, 72 h
HL-60 = experiment: Growth inhibition of human HL60 cells incubated for 72 hrs by MTT assay; assay type: functional; settings: HL-60, 72 h; in short: as §1
[2] = Metabolic stability in human liver microsomes assessed as parent compound decline at 10 uM incubated for 60 mins in presence of NADPH by HPLC analysis; assay type: ADME, Microsome; settings: read-out: Drug degradation
In short: (§2)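 Compound (10 µM) was incubated 0 or 60 min at 37 °C with pooled HLMs (1 mg/mL), with or without 1 mM NADPH, or in buffer only (0.1 M KH2PO4 pH 7.4). Reactions were stopped with ice-cold acetonitrile. Remaining parent was measured by HPLC-fluorescence relative to 0 min; mean ± SD, n = 3.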

[3] = Metabolic stability in human liver microsomes assessed as parent compound decline at 10 uM incubated for 60 mins in absence of NADPH by HPLC analysis; assay type: ADME, Microsome; settings: read-out: Drug degradation; in short: as §2
Tubulin (Bos taurus) = Tubulin (Bos taurus) (UniProt Q6B856+Q862L2+Q862F3); experiment: Inhibition of [3H]colchicine binding to bovine brain tubulin at 5 uM relative to control
In short: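 Bovine brain tubulin at 1 µM was incubated with 5 µM [3H]colchicine and the test compound at 5 µM. Inhibition of colchicine binding was measured relative to a control.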

Tubulin = Tubulin (Bos taurus, UniProt Q6B856+Q862L2+Q862F3); experiment: Inhibition of bovine brain tubulin polymerization preincubated for 15 mins followed by GTP addition and measured for 20 mins by turbidimetry-based spectrophotometric method
In short: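 Bovine brain tubulin (10 µM) was preincubated with varying compound concentrations in 0.8 M monosodium glutamate, pH 6.6, for 15 min at 30 °C, then cooled to 0 °C. GTP was added to 0.4 mM final and the mix warmed to 30 °C. Turbidity was followed at 350 nm. IC50 = concentration inhibiting extent of assembly 50% after 20 min.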

[4] = Selectivity ratio of GI50 for PHA-stimulated human PBL cells to GI50 for human DND41 cells incubated for 72 hrs by MTT assay
In short: (§3)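 Leukemia cells (CEM, DND-41, Jurkat) were grown in RPMI-1640 at 8×10³ cells/well and left 18 h. Donor PBL were gradient-separated, held overnight, and non-adherent cells set at 5×10^5 cells/mL with 2.5 µg/mL PHA. Both were exposed 72 h at 37 °C to graded compound concentrations, read by MTT. The ratio is PBL GI50 over leukemia GI50.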

[5] = Selectivity ratio of GI50 for human PBL cells to GI50 for human Jurkat cells incubated for 72 hrs by MTT assay
In short: as §3, with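 “overnight in RPMI-1640/10% FBS,” for “overnight,”, “without PHA (resting).” for “with 2.5 µg/mL PHA.”, “h” for “h at 37 °C”, “graded” for “graded compound”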

[6] = Metabolic stability in human liver microsomes assessed as half life at 10 uM incubated for 30 mins in presence of NADPH by HPLC analysis; assay type: ADME, Microsome
In short: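 Compound (10 µM) was incubated at 37 °C with 0.5 mg/mL pooled HLMs and 1 mM NADPH in 0.1 M KH2PO4 pH 7.4, sampled at 0, 2, 5, 15 and 30 min. Controls without NADPH, or buffer only, ran 0 and 30 min. Parent was quantified by HPLC-fluorescence as % of the 0 min level, n = 3. t1/2 = 0.693/k, with k from regression of ln % remaining versus time.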

[7] = Selectivity ratio of GI50 for human PBL cells to GI50 for human DND41 cells incubated for 72 hrs by MTT assay
In short: as §3, with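 “overnight in RPMI-1640/10% FBS,” for “overnight,”, “without PHA (resting).” for “with 2.5 µg/mL PHA.”, “h” for “h at 37 °C”, “graded” for “graded compound”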

[8] = Metabolic stability in human liver microsomes at 10 uM incubated for 15 mins in presence of NADPH and non-selective CYP inhibitor quercetin by HPLC analysis; assay type: ADME, Microsome; settings: 0.25 h
In short: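 Compound (10 µM) was incubated 0 and 15 min at 37 °C with pooled HLMs and 1 mM NADPH in 0.1 M KH2PO4 pH 7.4, with or without 100 µM quercetin. Parent remaining was measured by HPLC-fluorescence relative to 0 min; mean ± SD, n = 3.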

CCRF-CEM = experiment: Growth inhibition of human CEM cells incubated for 72 hrs by MTT assay; assay type: functional; in short: as §1
[9] = Growth inhibition of PHA-stimulated human PBL cells incubated for 72 hrs by MTT assay; assay type: cell-based; settings: PHA-stimulated PBL cells (peripheral blood lymphocytes)
In short: (§4)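 PBL from healthy donors were isolated on a Lymphoprep gradient, held overnight in RPMI-1640 with 10% FBS, and the non-adherent cells resuspended at 5 × 10^5 cells/mL. Proliferating cultures got 2.5 µg/mL PHA; resting cultures got none. Compound was added at several concentrations for 72 h and viability read by MTT. GI50 reported as mean ± SEM of three experiments.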

[10] = Metabolic stability in human liver microsomes at 10 uM incubated for 30 mins in phosphate buffer at pH 7.4 by HPLC analysis; assay type: ADME, Microsome; settings: pH 7.4, 0.5 h
In short: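 Test compound (10 μM, final) incubated at 37 °C with pooled mixed-gender HLMs (0.5 mg/mL) in 0.1 M KH₂PO₄ pH 7.4 without NADPH. Sampled at 0 and 30 min, quenched with ice-cold acetonitrile, centrifuged, supernatant analysed by HPLC with fluorescence detection (ex 344/em 493 nm). Percent remaining calculated from peak area relative to 0 min; mean ± SD, n = 3.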

[11] = Stability in phosphate buffer at pH 7.4 at 10 uM incubated for 30 mins by HPLC analysis; assay type: physicochemical; settings: pH 7.4, 0.5 h
In short: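 No microsomes or NADPH: compound (10 μM final) held in 0.1 M KH₂PO₄ pH 7.4 at 37 °C. Samples taken at 0 and 30 min, quenched with ice-cold acetonitrile, centrifuged, analysed by HPLC with fluorescence detection. Percent parent remaining relative to 0 min; mean ± SD, n = 3.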

[12] = Selectivity ratio of GI50 for human PBL cells to GI50 for human CEM cells incubated for 72 hrs by MTT assay; assay type: functional
In short: as §3, with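 “overnight in RPMI-1640/10% FBS,” for “overnight,”, “without PHA (resting).” for “with 2.5 µg/mL PHA.”, “h” for “h at 37 °C”, “graded” for “graded compound”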

[13] = Time-dependent metabolic stability in human liver microsomes at 10 uM incubated for 30 mins in presence of NADPH by HPLC analysis; assay type: ADME, Microsome; settings: 0.5 h
In short: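 Pooled mixed-gender HLMs (0.5 mg/mL) plus 1 mM NADPH in 0.1 M KH₂PO₄ pH 7.4, compound 10 μM final, 37 °C. Reaction started with microsomes after 3-min equilibration. Stopped with ice-cold acetonitrile at 0, 2, 5, 15, 30 min, then HPLC-fluorescence of supernatant. Percent remaining vs 0 min (mean ± SD, n = 3). Half-life = 0.693/k from linear regression of Ln % remaining vs time.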

[14] = Selectivity ratio of GI50 for PHA-stimulated human PBL cells to GI50 for human CEM cells incubated for 72 hrs by MTT assay; in short: as §3
[15] = Growth inhibition of multidrug-resistant human CEM/VBL100 cells incubated for 72 hrs by MTT assay; assay type: functional; settings: CEM/VBL100, 72 h; in short: as §1
[16] = Selectivity ratio of GI50 for PHA-stimulated human PBL cells to GI50 for human Jurkat cells incubated for 72 hrs by MTT assay; in short: as §3
[17] = Growth inhibition of human PBL cells incubated for 72 hrs by MTT assay; assay type: cell-based; settings: PBL cells (peripheral blood lymphocytes); in short: as §4

Row | GI50 (Jurkat) [nM] | GI50 (MDA-MB-468) [nM] | GI50 (MCF7) [nM] | GI50 (RS4-11) [nM] | GI50 (MDA-MB-231) [nM] | GI50 (HeLa) [nM] | GI50 (HT-29) [nM] | GI50 (A-375) [nM] | GI50 (HL-60) [nM] | inhibition (Tubulin (Bos taurus)) [%] | IC50 (Tubulin) [nM] | Compound | GI50 (A2058) [nM] | GI50 [1] [nM] | further results
1 | 324 | 1320 | 3460 | 697 | 5590 | 501 | 216 | 2550 | 2310 | – | – | O=C(Oc1cc(-c2ccccc2)nc2ccc3[nH]ccc3c12)c1ccccc1F | 1490 | 2420 | –
2 | 53.7 | 70 | 1080 | 120 | 3030 | 9.3 | 26.6 | 332 | 276 | 34 | 1300 | O=C(c1ccccc1F)n1ccc2c3c(=O)cc(-c4ccccc4)[nH]c3ccc21 | 322 | 240 | metabolised at 1 h, 10 µM [2]: 20%; metabolised at 1 h, 10 µM [3]: 20%
3 | 0.11 | 15 | 52.7 | 0.07 | 69 | 0.7 | 0.9 | 11.4 | 0.08 | 83 | 780 to 840 | CCn1ccc2c3c(=O)cc(-c4cccc(F)c4)[nH]c3ccc21 | 3.5 | 0.13 | RatioGI50 [4]: 10000 - 30000; RatioGI50 [5]: 10000 - 30000; half-life at 10 µM [6]: 11.8 min; RatioGI50 [7]: 10000 - 30000; Stability [8]: Stable; GI50 (CCRF-CEM): 2.2 nM; GI50 at 72 h [9]: 10800 nM; Stability [10]: Stable; Stability [11]: Stable; RatioGI50 [12]: 10000 - 30000; Stability [13]: Unstable; RatioGI50 [14]: 10000 - 30000; GI50 [15]: 0.8 nM; RatioGI50 [16]: 10000 - 30000; GI50 at 72 h [17]: 31300 nM
